These results are taken from paper PMC6210075 (ACS Omega, 2018).

The target in one series is T1, human sEH (Homo sapiens, UniProt P34913).
T1 sequence (P34913 1-555): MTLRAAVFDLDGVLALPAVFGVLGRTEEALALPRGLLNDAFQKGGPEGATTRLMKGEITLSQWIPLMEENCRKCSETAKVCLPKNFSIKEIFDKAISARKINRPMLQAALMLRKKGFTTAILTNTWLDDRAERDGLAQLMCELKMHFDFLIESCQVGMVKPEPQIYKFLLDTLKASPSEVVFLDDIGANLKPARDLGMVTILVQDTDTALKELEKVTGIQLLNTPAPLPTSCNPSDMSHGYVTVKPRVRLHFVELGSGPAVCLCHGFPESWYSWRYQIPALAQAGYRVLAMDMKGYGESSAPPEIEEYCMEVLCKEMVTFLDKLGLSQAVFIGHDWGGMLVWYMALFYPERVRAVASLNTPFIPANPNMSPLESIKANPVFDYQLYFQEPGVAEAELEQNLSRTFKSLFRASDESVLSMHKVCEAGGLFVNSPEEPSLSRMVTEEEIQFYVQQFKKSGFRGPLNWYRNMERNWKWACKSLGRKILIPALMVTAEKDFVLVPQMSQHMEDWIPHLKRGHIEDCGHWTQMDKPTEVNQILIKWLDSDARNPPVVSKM
In words: FRET-based displacement assay for inhibitor dissociation from sEH. The format is binding.

Series [1] in a line: Cassette dosing pharmacokinetics in mice. The format is in vivo. To be noted: male, Swiss Webster, mouse, whole blood, po, 1 mg/kg. A digest of the protocol:
(§1)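 Test compounds were given as a cassette cocktail at 1 mg/kg each, p.o. in PEG300, to groups of 4 rats or 4 mice. Blood was taken by tail vein at set intervals and group averages were used.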

The next series concerns the target T2, mouse FAAH (Mus musculus, UniProt O08914).
T2 sequence (O08914 1-579): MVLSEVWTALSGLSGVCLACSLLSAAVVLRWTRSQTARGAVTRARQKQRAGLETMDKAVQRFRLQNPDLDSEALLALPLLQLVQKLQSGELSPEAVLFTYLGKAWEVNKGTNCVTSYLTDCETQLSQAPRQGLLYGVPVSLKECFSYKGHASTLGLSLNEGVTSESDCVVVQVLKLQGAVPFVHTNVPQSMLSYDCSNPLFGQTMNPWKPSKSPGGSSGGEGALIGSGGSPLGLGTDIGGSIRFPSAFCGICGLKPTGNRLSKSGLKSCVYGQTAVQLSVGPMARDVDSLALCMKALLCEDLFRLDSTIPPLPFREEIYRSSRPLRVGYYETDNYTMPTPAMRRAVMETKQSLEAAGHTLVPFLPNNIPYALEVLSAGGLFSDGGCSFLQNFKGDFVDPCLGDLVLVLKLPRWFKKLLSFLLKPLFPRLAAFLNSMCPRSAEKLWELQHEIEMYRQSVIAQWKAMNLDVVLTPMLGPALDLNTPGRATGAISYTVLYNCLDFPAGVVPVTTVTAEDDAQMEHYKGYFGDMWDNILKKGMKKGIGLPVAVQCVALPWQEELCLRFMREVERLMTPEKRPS
The experiment in a line: FAAH fluorescent inhibition assay, mouse crude tissue homogenate. To be noted: FAAH IC50 (5 min pre-incubation). The format is biochemical.

Another series addresses T3, rat sEH (Rattus norvegicus, UniProt P80299).
T3 sequence (P80299 1-554): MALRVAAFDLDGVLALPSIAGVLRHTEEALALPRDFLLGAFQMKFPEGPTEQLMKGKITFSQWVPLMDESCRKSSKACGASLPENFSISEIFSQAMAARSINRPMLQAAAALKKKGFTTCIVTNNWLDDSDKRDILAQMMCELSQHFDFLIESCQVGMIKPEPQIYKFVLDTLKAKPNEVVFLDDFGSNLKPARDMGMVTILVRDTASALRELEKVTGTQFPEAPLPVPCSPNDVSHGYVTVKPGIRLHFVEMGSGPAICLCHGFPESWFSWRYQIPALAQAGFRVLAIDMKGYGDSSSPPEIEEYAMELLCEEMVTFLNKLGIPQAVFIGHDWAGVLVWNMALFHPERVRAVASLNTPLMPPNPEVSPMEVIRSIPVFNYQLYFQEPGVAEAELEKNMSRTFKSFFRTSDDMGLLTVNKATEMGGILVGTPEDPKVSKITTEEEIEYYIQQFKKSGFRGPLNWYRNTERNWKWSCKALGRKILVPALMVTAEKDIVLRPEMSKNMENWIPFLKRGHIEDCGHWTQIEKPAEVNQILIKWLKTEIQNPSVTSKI
In words: sEH fluorescent inhibition assay, recombinant rat sEH. The format is biochemical.

Series [2] in a line: Cassette dosing pharmacokinetics in rats. Conditions: male, Sprague-Dawley, rat, whole blood, po, 1 mg/kg. The format is in vivo. A digest of the protocol: as §1
A further series addresses T4, rat FAAH (Rattus norvegicus, UniProt P97612).
T4 sequence (P97612 1-579): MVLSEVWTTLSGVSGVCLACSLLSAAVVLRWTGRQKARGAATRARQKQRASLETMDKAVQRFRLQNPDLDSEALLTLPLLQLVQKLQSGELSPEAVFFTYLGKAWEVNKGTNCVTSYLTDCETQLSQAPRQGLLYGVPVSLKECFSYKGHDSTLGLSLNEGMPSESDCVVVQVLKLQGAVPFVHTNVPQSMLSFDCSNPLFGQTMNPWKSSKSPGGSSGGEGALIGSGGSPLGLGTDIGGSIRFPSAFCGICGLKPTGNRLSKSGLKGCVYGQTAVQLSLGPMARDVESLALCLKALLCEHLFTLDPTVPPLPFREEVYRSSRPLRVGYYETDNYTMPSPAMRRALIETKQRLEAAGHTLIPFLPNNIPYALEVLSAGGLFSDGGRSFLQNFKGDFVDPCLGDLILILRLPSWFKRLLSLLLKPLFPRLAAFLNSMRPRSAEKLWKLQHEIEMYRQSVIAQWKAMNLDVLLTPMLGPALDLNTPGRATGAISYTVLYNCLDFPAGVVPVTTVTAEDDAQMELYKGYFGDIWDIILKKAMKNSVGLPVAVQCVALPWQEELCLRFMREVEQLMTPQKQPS
In words: FAAH fluorescent inhibition assay, rat brain microsomes. The format is biochemical. A digest of the protocol:
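Rat brain microsomes: tissue homogenized in 20 mM phosphate (pH 7.4, 5 mM EDTA), spun at 9000g for 20 min, then 100 000g for 1 h, and stored at −80 °C. OMP (100 μM final) in 0.1 M sodium phosphate pH 8, 0.1 mg/mL BSA, 2% DMSO, 37 °C. Fluorescence (ex 303/em 394 nm) read every 30 s for 10 min. No-enzyme background subtracted. IC50 from linear regression of log[I] vs % remaining activity; triplicates.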

Setting [3] is: FAAH IC50 (60 min pre-incubation), 60 min pre-incubation.

Molecules are shown by their SMILES. Where only a bound is given, the exact number is not on record here.

Turning to `O=C(Nc1ccc(C(F)(F)F)cc1F)N1CCC(Cc2cccc(Oc3ccc(C(F)(F)F)cn3)c2)CC1` [compound 18], the “t1/2 (half-life on the enzyme)” value at human sEH (human sEH) is reported as 4.4 min. In addition, the dissociation rate constant (koff) at human sEH (read-out: koff × 10^–3) worked out at 2.7 s⁻¹. For the same molecule, the AUC in series [1] came out at 0.41 µM·h; in series [2], 0.6 µM·h. Further, the values for the Cmax in series [1] and in series [2] were 37 nM and 58 nM, respectively. Moreover, the IC50 was above 10000 nM on mouse FAAH; 240 nM on rat sEH; above 10000 nM on rat FAAH (FAAH IC50 (5 min pre-incubation), 5 min pre-incubation); 1100 nM at rat FAAH (setting [3]).

On rat FAAH (setting [3]), `O=C(Nc1cccnc1)N1CCC(Cc2cccc(Oc3ccc(C(F)(F)F)cn3)c2)CC1` [PF-3845, reference compound] showed a 50% inhibitory concentration (IC50) of 0.2 nM.

As a reminder, the koff is the first-order rate constant of dissociation. For orientation: AUC means concentration integrated over time. High values mean more exposure, low ones less exposure. One may read the Cmax as the maximum level reached in the sampled fluid or tissue. For orientation: IC50 means the point on the concentration scale where inhibition reaches its midpoint.
